In PMC9414273 (Clinical Cancer Research, 2021):
Where two headings read alike, the source gives them in different places.

Experiments:
[1] = test system: patients with advanced cancer; test: Safety and tolerability: treatment-emergent adverse events; assay type: in vivo, human
Summary of the method: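 Patients aged 18 or over with ECOG 0–1 got oral test compound twice daily, 2w/2w or 3w/1w per 28-day cycle, in a 3+3 escalation. Each dose level had at least 3 DLT-evaluable patients. AEs graded by CTCAE v4.03, and investigators judged relation to treatment. AE frequency and percentage given per arm for all patients dosed.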

[2] = test system: patients with advanced or metastatic cancers; test: Antitumor activity; assay type: in vivo, human; conditions: for median PFS: advanced cancers
[3] = test system: 4T1-luciferase–positive preclinical tumor models of triple-negative breast cancer; conditions: in vitro and in vivo; cited from earlier work
T-cell proliferation = conditions: preclinical; cited from earlier work
[4] = cited from earlier work; for NOAEL daily AUC threshold for cardiotoxicity: established preclinically in rats and dogs
[5] = test system: patients with grade 4 glioma; test: Antitumor activity; assay type: in vivo, human
Summary of the method: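 Patients with grade 4 glioma (IDH1/2-mutant or IDH wild-type) got oral test compound twice daily in 28-day cycles: dose escalation on 2w/2w or 3w/1w, expansion at 50 mg 2w/2w. RANO response by CT or MRI at baseline and days 22–28 of every other cycle until confirmed progression or withdrawal. CR/PR confirmed and reported as frequency. PFS and OS by Kaplan–Meier.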

[6] = Plasma pharmacokinetics of LY3200882; assay type: in vivo, human
Summary of the method: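 Oral test compound twice daily on 2w/2w or 3w/1w schedules, 5–50 mg. Plasma measured by validated LC-MS/MS. Cmax, tmax, AUC, CL/F and V/F estimated noncompartmentally. Dose proportionality tested by a power model on log-transformed Cmax and AUC with dose as fixed effect. Steady state and accumulation inferred from t1/2.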

[7] = test system: patients with pancreatic cancer; conditions: patients with treatment-naïve advanced pancreatic cancer; cited from earlier work
[8] = Any grade, Japanese cohort (N = 9)
[9] = Any grade, grade 4 glioma expansion, RP2D 2w/2w (N = 40)
[10] = Any grade, schedule A 2w/2w escalation (N = 30)
[11] = Any grade, schedule B 3w/1w escalation (N = 32)
[12] = Grade ≥3, Japanese cohort (N = 9)
[13] = Grade ≥3, grade 4 glioma expansion, RP2D 2w/2w (N = 40)
[14] = Grade ≥3, schedule A 2w/2w escalation (N = 30)
[15] = Grade ≥3, schedule B 3w/1w escalation (N = 32)
[16] = of a total of 139 patients, LY3200882-based therapies
[17] = schedule A 2w/2w escalation (N = 30)
[18] = schedule B 3w/1w escalation (N = 32)
[19] = grade 4 glioma expansion, RP2D 2w/2w (N = 40)
[20] = single patient, IDH WT grade 4 glioma, monotherapy 50 mg twice a day 2w/2w

CC(C)(O)c1cc(Nc2cc(Oc3cn(C4CC4)nc3C3CCOCC3)ccn2)ccn1 [LY3200882]
Dose-limiting toxicities ([1]; 2w/2w and 3w/1w schedules): not observed
Recommended phase II dose (RP2D) ([1]; 2w/2w schedule): 50 mg twice a day
Recommended phase II dose (RP2D) ([1]; 3w/1w schedule): 35 mg twice a day
ALT increased (study treatment-related AE) [1, 8]: 1 (11) n (%)
Anemia (study treatment-related AE) [1, 8]: 1 (11) n (%)
Fatigue (study treatment-related AE) [1, 8]: 0 (0) n (%)
Nausea (study treatment-related AE) [1, 8]: 1 (11) n (%)
Subjects with ≥1 TEAE related to study treatment [1, 8]: 3 (33) n (%)
ALT increased (study treatment-related AE) [1, 9]: 0 (0) n (%)
Anemia (study treatment-related AE) [1, 9]: 0 (0) n (%)
Fatigue (study treatment-related AE) [1, 9]: 4 (10) n (%)
Nausea (study treatment-related AE) [1, 9]: 0 (0) n (%)
Subjects with ≥1 TEAE related to study treatment [1, 9]: 10 (25) n (%)
ALT increased (study treatment-related AE) [1, 10]: 0 (0) n (%)
Anemia (study treatment-related AE) [1, 10]: 1 (3) n (%)
Fatigue (study treatment-related AE) [1, 10]: 0 (0) n (%)
Nausea (study treatment-related AE) [1, 10]: 1 (3) n (%)
Subjects with ≥1 TEAE related to study treatment [1, 10]: 10 (33) n (%)
ALT increased (study treatment-related AE) [1, 11]: 2 (6) n (%)
Anemia (study treatment-related AE) [1, 11]: 1 (3) n (%)
Fatigue (study treatment-related AE) [1, 11]: 1 (3) n (%)
Nausea (study treatment-related AE) [1, 11]: 1 (3) n (%)
Subjects with ≥1 TEAE related to study treatment [1, 11]: 10 (31) n (%)
ALT increased (study treatment-related AE) [1, 12]: 0 (0) n (%)
Anemia (study treatment-related AE) [1, 12]: 0 (0) n (%)
Fatigue (study treatment-related AE) [1, 12]: 0 (0) n (%)
Nausea (study treatment-related AE) [1, 12]: 0 (0) n (%)
Subjects with ≥1 TEAE related to study treatment [1, 12]: 0 (0) n (%)
ALT increased (study treatment-related AE) [1, 13]: 0 (0) n (%)
Anemia (study treatment-related AE) [1, 13]: 0 (0) n (%)
Fatigue (study treatment-related AE) [1, 13]: 0 (0) n (%)
Nausea (study treatment-related AE) [1, 13]: 0 (0) n (%)
Subjects with ≥1 TEAE related to study treatment [1, 13]: 0 (0) n (%)
ALT increased (study treatment-related AE) [1, 14]: 0 (0) n (%)
Anemia (study treatment-related AE) [1, 14]: 0 (0) n (%)
Fatigue (study treatment-related AE) [1, 14]: 0 (0) n (%)
Nausea (study treatment-related AE) [1, 14]: 0 (0) n (%)
Subjects with ≥1 TEAE related to study treatment [1, 14]: 0 (0) n (%)
ALT increased (study treatment-related AE) [1, 15]: 0 (0) n (%)
Anemia (study treatment-related AE) [1, 15]: 0 (0) n (%)
Fatigue (study treatment-related AE) [1, 15]: 0 (0) n (%)
Nausea (study treatment-related AE) [1, 15]: 0 (0) n (%)
Subjects with ≥1 TEAE related to study treatment [1, 15]: 0 (0) n (%)
Cardiovascular AEs ([1]; LY3200882 as monotherapy): no cardiovascular AEs were observed
Deaths related to study treatment ([1]; overall): none
Patients with SAEs related to study drug ([1]; overall, 3 patients, only in combination expansion arms): 2.2%
Patients with at least 1 serious AE (SAE) ([1]; overall, 24 patients): 17.3%
Deaths reported in the study ([1]; overall, 63 deaths): 45.3%
Patients with TEAEs that were study-treatment (LY3200882) related ([1]; overall, all arms, 55 patients): 39.6%
Patients who experienced ≥1 TEAE ([1]; overall, all arms, 130 of 139 treated patients): 93.5%
median OS ([2]; 35 mg twice a day 3w/1w (8 patients), 95% CI 2.6–NE): 4.0 months
median OS ([2]; 50 mg twice a day 2w/2w (17 patients), 95% CI 1.2–11.4): 6.1 months
Best overall response: CR ([2]; Japanese cohort (N = 9)): 0 (0) n (%)
Best overall response: Nonevaluable ([2]; Japanese cohort (N = 9)): 1 (11) n (%)
Best overall response: PR ([2]; Japanese cohort (N = 9)): 0 (0) n (%)
Best overall response: Progressive disease ([2]; Japanese cohort (N = 9)): 8 (89) n (%)
Best overall response: SD ([2]; Japanese cohort (N = 9)): 0 (0) n (%)
DCR (CR/PR/SD) ([2]; Japanese cohort (N = 9)): 0 (0) n (%)
ORR (CR/PR) ([2]; Japanese cohort (N = 9)): 0 (0) n (%)
median PFS ([2]; 35 mg twice a day 3w/1w (n = 8), 95% CI 0.8–2.6): 1.7 months
median PFS ([2]; 50 mg twice a day 2w/2w (n = 17), 95% CI 0.9–2.0): 1.8 months
Patients who achieved radiologic CR/PR [2, 16]: 11 patients
Patients who had SD [2, 16]: 28 patients
DCR ([2]; overall study population): 28.1%
Best overall response: CR [2, 17]: 0 (0) n (%)
Best overall response: Nonevaluable [2, 17]: 8 (27) n (%)
Best overall response: PR [2, 17]: 1 (3) n (%)
Best overall response: Progressive disease [2, 17]: 15 (50) n (%)
Best overall response: SD [2, 17]: 6 (20) n (%)
DCR (CR/PR/SD) [2, 17]: 7 (23) n (%)
ORR (CR/PR) [2, 17]: 1 (3) n (%)
Best overall response: CR [2, 18]: 0 (0) n (%)
Best overall response: Nonevaluable [2, 18]: 4 (13) n (%)
Best overall response: PR [2, 18]: 1 (3) n (%)
Best overall response: Progressive disease [2, 18]: 20 (63) n (%)
Best overall response: SD [2, 18]: 7 (22) n (%)
DCR (CR/PR/SD) [2, 18]: 8 (25) n (%)
ORR (CR/PR) [2, 18]: 1 (3) n (%)
Effect on tumors in 4T1 models [3]: durable tumor regression
Immunomodulatory effects (T-cell proliferation): induction of T-cell proliferation
NOAEL daily AUC threshold for cardiotoxicity ([4]; 2w/2w schedule): 3.4 mg X h/L
NOAEL daily AUC threshold for cardiotoxicity ([4]; 3w/1w schedule): 1.56 mg X h/L
NOAEL for cardiotoxicity (AUC) ([4]; nonclinical toxicology studies): 3.4 mg X hours/L
Duration of response (RANO PR) ([5]; dose escalation, 1 patient IDH 1–mutant grade 4 glioma, 3w/1w schedule): 3.9 months
Duration of response (RANO PR) ([5]; dose escalation, 1 patient IDH WT grade 4 glioma, 2w/2w schedule): 19 months
Duration of response (RANO PR) ([5]; dose-expansion arm, 1 patient IDH WT grade 4 glioma, 50 mg twice a day 2w/2w): 5.6 months
median OS ([5]; dose-expansion arm, 15 patients with recurrent IDH mutant grade 4 glioma, 95% CI 7.3–NE): 10.6 months
median OS ([5]; dose-expansion arm, 25 patients with IDH WT grade 4 glioma, 95% CI 4.6–9.7): 8.2 months
median PFS ([5]; dose-expansion arm, IDH mutant, 95% CI 1.3–1.8): 1.7 months
Best overall response: CR [5, 19]: 0 (0) n (%)
Best overall response: Nonevaluable [5, 19]: 7 (18) n (%)
Best overall response: PR [5, 19]: 1 (3) n (%)
Best overall response: Progressive disease [5, 19]: 26 (65) n (%)
Best overall response: SD [5, 19]: 6 (15) n (%)
DCR (CR/PR/SD) [5, 19]: 7 (18) n (%)
ORR (CR/PR) [5, 19]: 1 (3) n (%)
Time remained on trial [5, 20]: 30.4 months
Tumor reduction by RANO assessment [5, 20]: 94%
PK profile linearity ([6]; 5- to 50-mg dose range): linear with dose and time
Doses after which steady state would be achieved ([6]; based on the short t1/2): 2 doses
Time at which peak concentration was reached after administration ([6]; oral, patients): 2 h
mean CL/F ([6]; oral, patients): 57.3 L/h
mean V/F ([6]; oral, patients): 559 L
Accumulation ratio ([6]; steady state, twice a day, based on the short t1/2): 1.4 fold
Effect on its own metabolism ([6]; suggested by PK constant over time): neither an inhibitor nor an inducer of its own metabolism

FOLFIRINOX
ORR [7]: 31.6%
